Screening data as filed in PubChem BioAssay.
An excerpt weighted towards active compounds, which were near 2.7% of everything screened.
TPT1 inhibitor = C. albicans TPT1 enzyme inhibition; recombinant caTPT1, FP RNA substrate dephosphorylation; 300,000 tested, 0.81% active; inhibition, % at 5 µM; AID 1962;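 active = inhibition above the mean of all tested compounds plus 3 SD, set per screening campaign, cut at about 24% in these data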;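 also: plate controls were DMSO alone for no effect and ferristatin control at 100 nM for full effect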
HNF4A DNA FP = change in binding of human HNF4 alpha to DNA; HNF4a-FITC DNA binding, fluorescence polarization, 1 h; activity change, % at 10 µM; 360,000 tested, 0.3% active; AID 1224865; in the data active = activity change above about 30%, passing the limit was not always enough
CSN deneddyl inh = CSN deneddylation inhibition. Q92905. Purified CSN, SCF-Nedd8-OG deneddylation, fluorescence polarization. inhibition, % at 12.5 µM. 360,000 tested, 0.38% active;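 active = pattern-corrected inhibition above about 35%, with an unprinted fluorescence ratio check between 0.5 and 1.5, limit read from the data, passing the limit was not always enough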;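 also: 0% = enzyme with substrate and 100% = substrate without enzyme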
Target sequence (Q92905 whole entry, looked up, one chain of several): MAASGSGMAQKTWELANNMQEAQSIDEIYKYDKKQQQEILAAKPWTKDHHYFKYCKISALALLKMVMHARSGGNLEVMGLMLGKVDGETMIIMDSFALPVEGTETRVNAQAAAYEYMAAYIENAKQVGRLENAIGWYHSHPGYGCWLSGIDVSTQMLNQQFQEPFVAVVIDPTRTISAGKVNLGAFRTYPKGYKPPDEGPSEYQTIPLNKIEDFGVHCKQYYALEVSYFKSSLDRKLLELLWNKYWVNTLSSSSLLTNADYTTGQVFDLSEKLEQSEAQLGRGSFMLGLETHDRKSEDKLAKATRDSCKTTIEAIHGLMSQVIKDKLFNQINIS
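assay system = purified human Csn5 enzyme expressed in HEK293T cells | amount = 0.24 nM enzyme | buffer or medium = Tris/NaCl/DTT buffer, pH 7.5 | reagent = 10 nM SCFSkp2-Nedd8OG | compound = one concentration, 12.5 µM, 0.25% DMSO | times = 90 min reaction at room temperature | signal = FP | read-out basis = % inhibition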
PP1 inh = PP1-alpha (human) inhibition in PP5 counter-screen. AID 2235. inhibition, % at 6.7 µM. 320,000 tested, 0.9% active. purified PP1alpha, OMFP fluorescence;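 active = inhibition above the mean inhibition of all tested compounds plus 3 SD, computed separately for each screening campaign, cut at about 15% in these data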
Rpn11 block = blocks the human proteasome subunit Rpn11. human 26S proteasome, Ub4-pepOG fluorescence polarization; 20S core pre-blocked with epoxomicin. inhibition, % at 20 µM. 360,000 tested, 0.59% active;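 active = inhibition at 20 µM, scaled to each plate's controls, above about 33%, limit read from the data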
NadD block = inhibitors of Staphylococcus aureus NadD; purified NadD enzyme, colorimetric absorbance read-out; AID 602399; inhibition, % at 20 µM; 360,000 tested, 0.78% active; in the data active = inhibition above about 26%
TPT1 inh confirm = confirmation of Candida albicans TPT1 inhibitors; shares compounds with TPT1 inhibitor; recombinant caTPT1, fluorescence polarization, RNase T1 coupled; inhibition, % at 5 µM; 2,400 tested, 74% active; AID 2149;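 active = inhibition above the primary screen limit, the mean inhibition of all tested compounds plus 3 SD, cut at about 25% in these data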
RNase T1 inh = counter-screen for TPT1 inhibitors: inhibitors of Aspergillus oryzae RNase T1 | shares compounds with TPT1 inhibitor | RNase T1 cleavage, fluorescence polarization, 1536-well | inhibition, % at 5 µM | 2,400 tested, 83% active | AID 2153;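 active = inhibition above the solvent-only control well mean plus 3 SD, limit set per screening run, cut at about 23% in these data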;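 also: plate controls were DMSO wells with enzyme for no effect and wells without RNase T1 for full effect; inhibitors block cleavage so intact labeled substrate keeps polarization high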
Target sequence (P00651 whole entry, looked up): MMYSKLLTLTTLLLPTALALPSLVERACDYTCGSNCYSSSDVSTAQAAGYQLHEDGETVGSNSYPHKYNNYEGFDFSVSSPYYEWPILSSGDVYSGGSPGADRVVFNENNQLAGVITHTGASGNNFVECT
PP1 confirm = human PP1 phosphatase inhibition, confirmation; shares compounds with PP1 inh; purified PP1alpha, OMFP substrate fluorescence; inhibition, % at 6.7 µM; 1,900 tested, 52% active; AID 2358;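 active = mean PP1 inhibition above a set limit taken from the earlier primary screen, cut at about 15% in these data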
PP5 inh counter = PP5 phosphatase inhibition, counter-screen for PP1 inhibitors; inhibition, % at 6.7 µM; purified PP5c, OMFP fluorescence; 1,900 tested, 4% active; shares compounds with PP1 inh;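 active = mean PP5 inhibition over triplicate wells above about 9.5% taken from the earlier PP1 screen, limit read from the data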
Rpn11 inh conf = confirmation of human proteasome Rpn11 inhibitors | AID 602318 | 1,900 tested, 29% active | shares compounds with Rpn11 block | purified human 26S proteasome, Ub4-pepOG fluorescence polarization; proteasome pretreated with epoxomicin | inhibition, % at 20 µM
MMP-2 counter-1 = counter-screen for RPN11 inhibitors: inhibition of human MMP-2 | shares compounds with Rpn11 block | recombinant MMP-2, FRET peptide cleavage fluorescence | inhibition, % at 20 µM | 1,900 tested, 4% active;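 also: human MMP-2 activated beforehand with APMA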
Thrombin inh = thrombin (bovine) inhibition counter-screen; shares compounds with Rpn11 block; bovine thrombin cleavage of Ub4-pepOG, fluorescence polarization; 1,900 tested, 13% active; inhibition, % at 20 µM;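 active = mean inhibition at least 40% at 20 µM, or signal 3 deviations below plate average, so some actives read negative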;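 also: plate controls were thrombin with DMSO for no effect and buffer wells lacking thrombin for full effect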
CSN deneddyl val = validation of inhibitors of human CSN-mediated cullin deneddylation; shares compounds with CSN deneddyl inh; Csn5 deneddylation of SCF-Nedd8OG, fluorescence polarization, 90 min; inhibition, % at 16.6 µM; 540 tested, 62% active; AID 720654; in the data active = inhibition above about 50%;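 also: 0% = DMSO with enzyme and 100% = no enzyme wells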
MMP-2 counter-2 = blocks human MMP-2 in a CSN deneddylation counter-screen. shares compounds with CSN deneddyl inh. recombinant MMP-2, FRET substrate fluorescence, 60 min. inhibition, % at 16.6 µM. 540 tested, 33% active. AID 720655;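 active = corrected plate-normalized z-score of 5 or more, or -5 or less, or inhibition of 15% or more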;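 also: plate controls were DMSO wells with enzyme for no effect and buffer wells lacking MMP-2 for full effect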
Thrombin cntr = counter-screen for CSN deneddylation inhibitors: bovine thrombin inhibition; shares compounds with CSN deneddyl inh; bovine thrombin cleavage of Ub4-pepOG, fluorescence polarization; inhibition, % at 16.6 µM; 540 tested, 49% active;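 active = inhibition at or above a set limit, with a fluorescence interference ratio between 0.5 and a set maximum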
An asterisk follows results filed as active. Rule as the data show it, unless noted: active = inhibition above about 40%; inactive = the rest.

Screening CCN(CC)S(=O)(=O)c1cccc(C(=O)N/N=C(\C)c2ccc(O)cc2O)c1 returned TPT1 inhibitor 89.1*, HNF4A DNA FP 27.1, CSN deneddyl inh 36.6*, PP1 inh -5.1, NadD block -11.0, TPT1 inh confirm 140.0*, RNase T1 inh 129.0*, CSN deneddyl val 91.6*, MMP-2 counter-2 -27.2* and Thrombin cntr 79.0*.
For Cc1cc(/C=C2\SC(=S)N(C)C2=O)c(C)n1-c1cccc(O)c1 the results were TPT1 inhibitor 78.0*, HNF4A DNA FP 72.3*, CSN deneddyl inh 37.1*, PP1 inh -1.9, NadD block 4.3, TPT1 inh confirm 114.4*, RNase T1 inh 117.2*, CSN deneddyl val 70.9*, MMP-2 counter-2 4.5 and Thrombin cntr 94.3*.
`CSc1ccccc1NC(=O)CN(C)C(C)C(=O)NCc1ccc2c(c1)OCO2` (centres undefined) gave HNF4A DNA FP -0.4, CSN deneddyl inh 0.5, Rpn11 block 0.6 and NadD block -0.2.
`Cc1ccc(S(=O)(=O)c2c(N)n(/N=C/c3ccco3)c3nc4ccccc4nc23)cc1` gave TPT1 inhibitor 10.1, HNF4A DNA FP 15.5, CSN deneddyl inh 22.5, PP1 inh 1.0, Rpn11 block 19.4 and NadD block 25.0.
O=C1NC[C@@H](CCCCN2C[C@H](Cc3ccc(O)cc3)N(CCc3ccccc3)C(=O)C2=O)N(CCc2ccccc2)C1=O was read as HNF4A DNA FP -1.2, CSN deneddyl inh -2.8 and NadD block 8.7.
For O=C1/C(=C\c2ccc(O)cc2)SC(=S)N1/N=C/c1ccc(O)cc1 the results were TPT1 inhibitor 64.7*, HNF4A DNA FP 106.1*, CSN deneddyl inh 93.6*, PP1 inh 0.5, NadD block 10.7, TPT1 inh confirm 62.0*, RNase T1 inh 68.0*, CSN deneddyl val 38.5, MMP-2 counter-2 -23.1 and Thrombin cntr 86.1*.
`O=C(O)CC(CN1C(=O)c2ccccc2C1=O)c1ccccc1` (centres undefined) gave TPT1 inhibitor -1.9, HNF4A DNA FP 6.2, CSN deneddyl inh -1.9, PP1 inh -4.9, Rpn11 block -3.3 and NadD block -0.9.
O=c1[nH]c2ccc(Cl)cc2c(O)c1-c1ccccc1 was read as TPT1 inhibitor -3.6, HNF4A DNA FP -0.4, CSN deneddyl inh -4.7, PP1 inh -2.9, Rpn11 block 2.0 and NadD block -3.9.
`O=C(O)c1ccc(N/N=C/C=C/c2ccc([N+](=O)[O-])o2)cc1` gave TPT1 inhibitor 44.1*, HNF4A DNA FP 24.0, CSN deneddyl inh 45.5*, PP1 inh 5.0, Rpn11 block 32.9, NadD block -4.2, TPT1 inh confirm 62.7*, RNase T1 inh 71.7*, CSN deneddyl val 43.5, MMP-2 counter-2 5.9 and Thrombin cntr 13.9.
Cc1cc2nc3s/c(=C/c4ccc(-c5ccccc5C(=O)O)o4)c(=O)n3c2cc1C was read as TPT1 inhibitor 111.5*, HNF4A DNA FP 77.6, CSN deneddyl inh 99.1*, PP1 inh 3.1, NadD block 16.4, TPT1 inh confirm 125.1*, RNase T1 inh 123.3*, CSN deneddyl val -18.9, MMP-2 counter-2 -1.9 and Thrombin cntr 64.0*.
`CC(OC(=O)/C(C#N)=C/c1ccc(N(C)C)cc1)C(=O)N(C)c1ccccc1` (centres undefined) gave TPT1 inhibitor 121.1*, HNF4A DNA FP 107.2*, CSN deneddyl inh 70.6*, PP1 inh -3.8, NadD block -6.9, TPT1 inh confirm 130.4*, RNase T1 inh 132.2*, CSN deneddyl val 61.5*, MMP-2 counter-2 -20.1 and Thrombin cntr 72.9*.
`COc1ccccc1-c1ccc(/C=C2\C=CC(=O)O2)o1` gave TPT1 inhibitor 114.1*, HNF4A DNA FP 94.1, CSN deneddyl inh 77.1*, PP1 inh 0.2, NadD block 2.0, TPT1 inh confirm 117.3*, RNase T1 inh 113.0*, CSN deneddyl val 47.5, MMP-2 counter-2 -26.2 and Thrombin cntr 53.2*.
CCc1ccc(NS(=O)(=O)c2ccc(C)c(C(=O)N3CCOCC3)c2)cc1 was read as TPT1 inhibitor -1.3, HNF4A DNA FP -6.0, CSN deneddyl inh 1.1, PP1 inh -3.0, Rpn11 block 1.5 and NadD block 9.9.
For Nc1ncnc2c1ncn2[C@@H]1O[C@H](CNC(=O)[C@@H](N)C2CCCCC2)[C@@H](O)[C@H]1O the results were HNF4A DNA FP 2.1, CSN deneddyl inh 0.7, Rpn11 block 2.1 and NadD block 3.5.
`COc1cc(OC)cc(C(=O)c2c(C)c(C#N)c3ccccn23)c1` gave HNF4A DNA FP -2.7, CSN deneddyl inh 2.8, Rpn11 block -6.3 and NadD block -6.1.
